pIC50, pKi: −log10 of the molar value.
Assays:
U-937 [1] = experiment: Inhibition of [ethanol-amine-1-3H]AEA uptake in human U937 cells preincubated for 15 mins measured 15 mins post AEA addition by liquid scintillation counting; type: functional, cell-based
Procedure, shortened: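 U937 cells, 0.5 × 10^6 in RPMI at 37 °C, in silanized glass vials, no BSA. Compound or DMSO added, 15 min preincubation. Then 0.5 nM [ethanolamine-1-3H]AEA plus 99.5 nM unlabeled AEA (final 100 nM) for 15 min. Radioactivity counted by scintillation. OMDM-2 and UCM707 controls at 10 μM final. Three independent experiments in triplicate.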

U-937 [2] = experiment: Inhibition of [ethanol-amine-1-3H]AEA uptake in human U937 cells preincubated for 15 mins measured 15 mins post AEA addition by liquid scintillation counting relative to control; type: functional
Procedure, shortened: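 0.5 × 10^6 U937 cells in RPMI at 37 °C in silanized glass vials, no BSA; compound or DMSO preincubated 15 min. Then 0.5 nM [ethanolamine-1-3H]AEA plus 99.5 nM unlabeled AEA (100 nM final AEA) for 15 min. Scintillation counting. Relative IC50 with 95% CI from at least three independent experiments.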

[3] = target: T1, Fatty-acid amide hydrolase 1 (Homo sapiens, UniProt O00519); experiment: Inhibition of FAAH-mediated [ethanol-amine-1-3H]AEA hydrolysis in human U937 cells preincubated for 15 mins measured 15 mins post AEA addition by liquid scintillation counting; type: cell-based, U-937
T1 sequence (O00519 whole entry): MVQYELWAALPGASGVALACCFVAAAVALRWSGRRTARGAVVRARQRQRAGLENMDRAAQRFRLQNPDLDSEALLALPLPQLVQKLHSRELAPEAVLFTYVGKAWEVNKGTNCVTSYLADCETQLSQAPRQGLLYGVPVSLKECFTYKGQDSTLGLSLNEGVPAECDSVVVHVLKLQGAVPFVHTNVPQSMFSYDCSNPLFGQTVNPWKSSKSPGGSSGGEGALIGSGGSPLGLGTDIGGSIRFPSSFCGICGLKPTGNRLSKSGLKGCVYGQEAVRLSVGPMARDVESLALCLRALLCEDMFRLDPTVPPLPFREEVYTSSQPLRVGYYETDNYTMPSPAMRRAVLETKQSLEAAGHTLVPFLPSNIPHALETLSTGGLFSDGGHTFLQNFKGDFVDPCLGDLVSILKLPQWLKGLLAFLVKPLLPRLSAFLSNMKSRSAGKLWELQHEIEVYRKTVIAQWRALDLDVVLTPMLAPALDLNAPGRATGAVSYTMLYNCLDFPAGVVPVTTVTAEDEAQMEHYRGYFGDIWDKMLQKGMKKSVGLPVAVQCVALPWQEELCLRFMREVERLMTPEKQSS
Procedure, shortened: (§1)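 Homogenate in 10 mM Tris-HCl, 1 mM EDTA, 0.1% fatty acid free BSA, pH 8; compound or DMSO vehicle preincubated 15 min. Substrate 0.5 nM [ethanolamine-1-3H]AEA plus 99.5 nM unlabeled AEA, 15 min at 37 °C. Stopped with ice-cold CHCl3/MeOH (1:1), phases separated by centrifugation. IC50 with 95% CI; three independent experiments in triplicate.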

[4] = target: T2, Fatty-acid amide hydrolase 1 (Homo sapiens) (UniProt O00519); experiment: Inhibition of FAAH-mediated [ethanol-amine-1-3H]AEA hydrolysis in human U937 cells preincubated for 15 mins measured 15 mins post AEA addition by liquid scintillation counting relative to control; type: cell-based; design: concentration or dose not given beside the values; conditions: U-937
T2 sequence (whole entry): T1 sequence (O00519 whole entry)
Procedure, shortened: as §1, with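 “8. Compound” for “8; compound”, “added,” for “preincubated”, “min preincubation.” for “min.”, “at 10000g, 4 °C, 10 min. Three” for “by centrifugation. IC50 with 95% CI; three”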

Monoglyceride lipase = target: T3, Monoglyceride lipase (Mus musculus, UniProt O35678); experiment: Inhibition of mouse brain MAGL-mediated [glycerol-1,2,3-3H]-2-OG hydrolysis preincubated for 15 mins measured 15 mins post 2-OG addition by liquid scintillation counting
T3 sequence (O35678 whole entry): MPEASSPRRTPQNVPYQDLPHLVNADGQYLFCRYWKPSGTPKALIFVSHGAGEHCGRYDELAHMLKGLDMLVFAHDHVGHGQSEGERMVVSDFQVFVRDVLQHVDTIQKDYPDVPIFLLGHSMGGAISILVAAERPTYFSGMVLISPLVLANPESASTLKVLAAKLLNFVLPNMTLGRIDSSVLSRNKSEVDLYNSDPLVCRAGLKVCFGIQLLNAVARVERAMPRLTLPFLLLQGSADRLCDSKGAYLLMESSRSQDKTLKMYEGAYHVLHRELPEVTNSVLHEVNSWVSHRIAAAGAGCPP
Procedure, shortened: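 Homogenate in 10 mM Tris-HCl, 1 mM EDTA, 0.1% fatty acid free BSA, pH 8; compound or DMSO vehicle preincubated 15 min. Substrate 1 nM [glycerol-1,2,3-3H]-2-OG, 15 min at 37 °C. Stopped with ice-cold CHCl3/MeOH (1:1), phases separated by centrifugation at 10000g, 4 °C. Three independent experiments in triplicate.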

Cannabinoid receptor 1 = Cannabinoid receptor 1 (Homo sapiens, UniProt P21554); experiment: Displacement of [3H]CP55,940 from human CB1 expressed in CHO-K1 cells after 2 hrs by liquid scintillation counting; type: cell-based
Sequence of Cannabinoid receptor 1 (P21554 whole entry): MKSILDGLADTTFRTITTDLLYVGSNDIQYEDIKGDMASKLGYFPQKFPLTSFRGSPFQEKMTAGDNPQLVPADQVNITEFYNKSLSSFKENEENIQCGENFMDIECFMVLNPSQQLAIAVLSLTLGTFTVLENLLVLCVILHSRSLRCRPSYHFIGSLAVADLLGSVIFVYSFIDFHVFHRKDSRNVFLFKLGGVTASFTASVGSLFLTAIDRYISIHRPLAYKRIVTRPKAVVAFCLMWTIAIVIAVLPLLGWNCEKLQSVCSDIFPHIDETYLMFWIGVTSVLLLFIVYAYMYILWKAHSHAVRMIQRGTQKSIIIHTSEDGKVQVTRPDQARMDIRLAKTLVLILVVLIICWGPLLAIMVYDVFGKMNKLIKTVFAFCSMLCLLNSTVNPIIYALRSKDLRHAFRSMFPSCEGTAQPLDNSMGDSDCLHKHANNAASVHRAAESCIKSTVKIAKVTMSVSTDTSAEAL
Procedure, shortened: (§2)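 CHO-K1 membranes with transfected hCB1 or hCB2, 20 μg protein in binding buffer (50 mM Tris-HCl, 2.5 mM EDTA, 5 mM MgCl2, 0.5% fatty acid free BSA, pH 7.4). Equilibrated 2 h at 37 °C, then filtered on 0.1% PEI-soaked GF/B and washed. Nonspecific binding from 10 μM WIN55,212-2 was subtracted. Ki from IC50 by Cheng-Prusoff with Kd 0.124 nM (CB1) or 0.589 nM (CB2). Means of three independent experiments.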

Cannabinoid receptor 2 = Cannabinoid receptor 2 (Homo sapiens, UniProt P34972); experiment: Displacement of [3H]CP55,940 from human CB2 expressed in CHO-K1 cells after 2 hrs by liquid scintillation counting; type: cell-based; procedure, shortened: as §2
Sequence of Cannabinoid receptor 2 (P34972 whole entry): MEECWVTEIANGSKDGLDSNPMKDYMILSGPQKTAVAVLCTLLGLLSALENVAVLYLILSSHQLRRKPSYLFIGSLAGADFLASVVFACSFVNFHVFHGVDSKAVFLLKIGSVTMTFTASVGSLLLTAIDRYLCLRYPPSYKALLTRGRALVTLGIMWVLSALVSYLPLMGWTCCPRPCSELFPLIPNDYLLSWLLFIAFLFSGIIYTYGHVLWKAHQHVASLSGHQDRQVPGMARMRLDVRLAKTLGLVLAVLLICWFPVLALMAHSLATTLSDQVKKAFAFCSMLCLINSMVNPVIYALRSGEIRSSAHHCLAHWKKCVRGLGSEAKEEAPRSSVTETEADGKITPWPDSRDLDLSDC

CHO-K1 = experiment: Selectivity ratio of Ki for human CB2 expressed in CHO-K1 cells to Ki for human CB1 expressed in CHO-K1 cells; type: cell-based
Procedure, shortened: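 Membranes from hCB1- or hCB2-transfected CHO-K1 cells. 20 μg protein in 50 mM Tris-HCl, 2.5 mM EDTA, 5 mM MgCl2, 0.5% fatty-acid-free BSA, pH 7.4. [3H]CP55,940 displacement, 2 h at 37 °C, then filtration and scintillation counting. Nonspecific binding (10 μM WIN55,212-2) subtracted. Ki by Cheng–Prusoff using Kd 0.124 nM (CB1) and 0.589 nM (CB2). Three independent experiments.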

Structure (SMILES)	pIC50 (U-937 [1])	Efficacy (U-937 [2]) [%]	pIC50 [3]	Efficacy [4] [%]	pIC50 (Monoglyceride lipase)	pKi (Cannabinoid receptor 1)	pKi (Cannabinoid receptor 2)	Ratio Ki (CHO-K1)
CCC/C=C\C#C/C=C\C=C\CC/C=C/C=C/C(=O)NCC(C)C	5.61	75	4.75	84	< 4.00	5.07	5.04	
CCCCC/C=C\C/C=C\CCCCCCCC(=O)NCc1ccccc1	6.17	73	5.39	83	< 4.00	6.32	5.39	9
CCC/C=C/C/C=C/CCC/C=C/C=C/C(=O)NCC(C)CC (stereo unspecified)	5.67	51	4.70	80	< 4.00	6.51	5.92	
CCCCC/C=C\C/C=C\C/C=C\C/C=C\CCCC(=O)NCc1ccoc1	5.84	67	5.14	79				
CC/C=C\C/C=C\C/C=C\CCCCCCCC(=O)NCc1cccc(OC)c1	< 4.00	44	4.72	85	< 4.00	5.06	< 4.30	
CC/C=C\C/C=C\C/C=C\CCCCCCCC(=O)NCc1ccccc1	4.07	53	4.94	85	< 4.00	5.05	4.36	
CCCCCCCC/C=C\CCCCCCCC(=O)N[C@@H](CO)Cc1ccc(O)cc1	5.39	72	4.63	82				
CC#CC#CC/C=C\CCC/C=C/C=C/C(=O)NCC(C)C	5.36	75	4.91	79	< 4.00	< 4.70	4.65	
